These results are taken from ChEMBL document CHEMBL4257575, “Discovery of Novel Flavonoid Dimers To Reverse Multidrug Resistance Protein 1 (MRP1, ABCC1) Mediated Drug Resistance in Cancers Using a High Throughput Platform with "Click Chemistry"” (J Med Chem, 2018).

For the data set, the target named is Multidrug resistance-associated protein 1 (Homo sapiens, UniProt P33527). Briefly: Inhibition of MRP1 in human 2008/MRP1 cells assessed as potentiation of doxorubicin-induced cytotoxicity by measuring cell survival at 2 uM after 5 days by MTS assay relative to control. In kind it is cell-based. The conditions noted are these: 120 h. The method, boiled down: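 2008/MRP1 cells (retroviral human MRP1 transfectant; RPMI 1640, 10% FBS) at 4,000 per well, with 100 nM doxorubicin plus crude, unpurified click products in DMSO: 2 µM in the primary screen, 1 µM in the secondary. Incubated 5 days at 37 °C. MTS/PMS added for 2 h at 37 °C, absorbance read at 490 nm. % survival is relative to wells without DOX or product. Run in triplicate, at least three experiments.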
Sequence of Multidrug resistance-associated protein 1 (P33527 whole entry): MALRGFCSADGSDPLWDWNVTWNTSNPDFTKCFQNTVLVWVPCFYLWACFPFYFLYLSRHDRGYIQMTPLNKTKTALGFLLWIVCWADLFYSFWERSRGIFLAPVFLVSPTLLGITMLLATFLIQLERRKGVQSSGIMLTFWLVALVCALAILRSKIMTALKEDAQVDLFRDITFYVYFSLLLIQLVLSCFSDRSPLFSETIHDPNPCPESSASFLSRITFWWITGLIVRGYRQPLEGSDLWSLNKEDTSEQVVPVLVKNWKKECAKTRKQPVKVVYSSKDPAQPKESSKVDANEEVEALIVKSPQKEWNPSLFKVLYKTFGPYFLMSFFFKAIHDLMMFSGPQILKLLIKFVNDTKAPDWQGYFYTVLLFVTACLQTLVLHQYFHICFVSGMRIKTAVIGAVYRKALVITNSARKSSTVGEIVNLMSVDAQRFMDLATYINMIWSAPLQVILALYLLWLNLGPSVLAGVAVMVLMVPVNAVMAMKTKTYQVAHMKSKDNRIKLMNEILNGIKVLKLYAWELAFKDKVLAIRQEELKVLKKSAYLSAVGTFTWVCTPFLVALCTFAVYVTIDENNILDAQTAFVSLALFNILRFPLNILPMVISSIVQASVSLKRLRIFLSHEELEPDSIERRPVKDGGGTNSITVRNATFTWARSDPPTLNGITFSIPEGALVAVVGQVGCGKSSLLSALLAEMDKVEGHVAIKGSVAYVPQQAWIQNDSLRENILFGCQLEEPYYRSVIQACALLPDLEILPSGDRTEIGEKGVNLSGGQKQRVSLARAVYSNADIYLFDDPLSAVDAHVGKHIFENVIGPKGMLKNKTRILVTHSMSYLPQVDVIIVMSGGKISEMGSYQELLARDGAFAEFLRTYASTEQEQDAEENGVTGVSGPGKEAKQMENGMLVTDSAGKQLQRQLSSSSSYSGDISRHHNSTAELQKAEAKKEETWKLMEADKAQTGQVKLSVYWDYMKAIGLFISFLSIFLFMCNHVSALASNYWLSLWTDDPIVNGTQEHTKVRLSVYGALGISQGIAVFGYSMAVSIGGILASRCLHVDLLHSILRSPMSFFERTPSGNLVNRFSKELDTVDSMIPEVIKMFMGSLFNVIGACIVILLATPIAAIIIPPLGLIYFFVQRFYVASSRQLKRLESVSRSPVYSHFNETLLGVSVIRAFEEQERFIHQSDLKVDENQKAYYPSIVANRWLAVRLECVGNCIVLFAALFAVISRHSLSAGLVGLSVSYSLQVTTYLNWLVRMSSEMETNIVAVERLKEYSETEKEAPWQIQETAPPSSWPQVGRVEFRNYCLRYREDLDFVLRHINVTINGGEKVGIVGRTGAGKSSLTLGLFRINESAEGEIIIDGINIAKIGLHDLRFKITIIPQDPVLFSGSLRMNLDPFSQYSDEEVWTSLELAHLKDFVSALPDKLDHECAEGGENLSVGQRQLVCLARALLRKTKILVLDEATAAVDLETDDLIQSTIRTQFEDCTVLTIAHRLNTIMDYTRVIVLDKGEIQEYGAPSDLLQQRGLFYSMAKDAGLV

Take `Cc1ccc(O)c(C(=O)/C=C/c2ccc(OCCCCc3cn(CCOCCOc4ccc5c(=O)cc(-c6ccccc6)oc5c4)nn3)cc2)c1`: the Survival is on record as 73%.

As for `COCOc1cc(OCc2ccccc2)c2c(=O)cc(-c3ccc(OCCCc4cn(CCOCCOc5ccc(-c6oc7ccccc7c(=O)c6OCc6cccc(OC)c6)cc5)nn4)cc3)oc2c1`, the Survival worked out at 79%.

As to `O=C(/C=C/c1ccc(OCCCCc2cn(CCOCCOc3cccc(-c4oc5ccccc5c(=O)c4OCc4ccccc4)c3)nn2)cc1)c1ccc(F)cc1O`, the Survival is reported as 68%.

Consider `Cc1ccc(C(=O)/C=C/c2ccc(OCCCCc3cn(CCOCCOc4ccc(-c5cc(=O)c6ccccc6o5)cc4)nn3)cc2)c(O)c1`, for which the Survival is 57%.

For the molecule `Cc1ccc(C(=O)/C=C/c2ccc(OCCCCc3cn(CCOCCOc4cccc(-c5oc6ccccc6c(=O)c5OCc5ccccc5)c4)nn3)cc2)c(O)c1`, the Survival came out at 79%.

As for `Cc1ccc2oc(-c3ccc(OCCOCCOCCn4cc(COCCOc5ccc6c(=O)cc(-c7ccccc7)oc6c5)nn4)cc3)cc(=O)c2c1`, the Survival amounted to 54%.

As to `C#Cc1cccc(C#C)c1`, the Survival is on record as 84%.

`[N-]=[N+]=NCCOCCOc1ccc(-c2cc(=O)c3cc(F)ccc3o2)cc1`: the Survival came out at 90%.

In the case of `C#CCN(CC#C)Cc1ccccc1`, the Survival worked out at 81%.

Regarding `Cc1ccc(C(=O)/C=C/c2ccc(OCCCCc3cn(CCOCCOc4ccc(-c5oc6ccccc6c(=O)c5OCc5ccccc5)cc4)nn3)cc2)c(O)c1`, the Survival is on record as 66%.

In the case of `C#CCCCCOc1ccc(/C=C/C(=O)c2ccc(C)cc2O)cc1`, the Survival is reported as 100%.

For the molecule `O=c1cc(-c2ccccc2)oc2cc(OCCCCc3cn(CCOc4cccc5c(=O)cc(-c6ccccc6)oc45)nn3)ccc12`, the Survival is recorded as 60%.

For the molecule `COc1cccc(COc2c(-c3ccc(OCCOCCn4cc(CCCOc5ccc(-c6nc7ccccc7c(=O)[nH]6)cc5)nn4)cc3)oc3ccccc3c2=O)c1`, the Survival was 67%.

`C#CCCCCOc1ccc(C=O)cc1`: the Survival came out at 86%.

For `C#CCN(C)CCN(C)CC#C`, the Survival is recorded as 87%.

As for `O=c1cc(-c2ccc(OCCOCCn3cc(CN4CCN(Cc5cn(CCOCCOc6ccc(-c7cc(=O)c8cc(F)ccc8o7)cc6)nn5)CC4)nn3)cc2)oc2ccc(F)cc12`, the Survival came out at 86%.

For the molecule `O=c1cc(-c2ccc(OCCOCCOCCn3cc(CCCOc4ccc(-c5cc(=O)c6cc(F)ccc6o5)cc4)nn3)cc2)oc2ccccc12`, the Survival is listed as 79%.

Take `Cc1ccc2oc(-c3ccc(OCCOCCOCCn4cc(CCCCOc5ccc(/C=C/C(=O)c6ccc(F)cc6O)cc5)nn4)cc3)cc(=O)c2c1`: the Survival came to 63%.

On to `O=c1cc(-c2ccc(OCCOCCOCCn3cc(-c4cccc(-c5cn(CCOCCOCCOc6ccc(-c7cc(=O)c8ccccc8o7)cc6)nn5)c4)nn3)cc2)oc2ccccc12`, for which the Survival amounted to 85%.

As for `C#Cc1ccc(C#C)cc1`, the Survival came to 86%.

In the case of `C#CCCCOc1ccc2c(=O)cc(-c3ccccc3)oc2c1`, the Survival is recorded as 85%.

On to `Cc1ccc2oc(-c3ccc(OCCOCCOCCn4cc(CN(Cc5ccccc5)Cc5cn(CCOCCOCCOc6ccc(-c7cc(=O)c8cc(C)ccc8o7)cc6)nn5)nn4)cc3)cc(=O)c2c1`, for which the Survival came out at 52%.

Take `Cc1ccc(C(=O)/C=C/c2ccc(OCCCCc3cn(CCOCCOCCOc4ccc5c(=O)cc(-c6ccccc6)oc5c4)nn3)cc2)c(O)c1`: the Survival was found to be 72%.

On to `O=c1cc(-c2ccc(OCCOCCOCCn3cc(CN(Cc4cn(CCOCCOCCOc5ccc(-c6cc(=O)c7cc(F)ccc7o6)cc5)nn4)Cc4cn(CCOCCOCCOc5ccc(-c6cc(=O)c7cc(F)ccc7o6)cc5)nn4)nn3)cc2)oc2ccc(F)cc12`, for which the Survival was found to be 77%.

Regarding `CN(CCN(C)Cc1cn(CCOCCOc2cccc(-c3oc4ccccc4c(=O)c3OCc3ccccc3)c2)nn1)Cc1cn(CCOCCOc2cccc(-c3oc4ccccc4c(=O)c3OCc3ccccc3)c2)nn1`, the Survival is listed as 83%.

Consider `O=c1cc(-c2ccccc2)oc2cc(OCCCc3cn(CCOCCOCCOc4ccc(-c5oc6ccccc6c(=O)c5OCc5ccccc5)cc4)nn3)ccc12`, for which the Survival is 63%.

With `Cc1ccc(O)c(C(=O)/C=C/c2ccc(OCCCCc3cn(CCOCCOCCOc4ccc(-c5cc(=O)c6ccccc6o5)cc4)nn3)cc2)c1`, the Survival turned out to be 70%.

With `O=c1cc(-c2ccccc2)oc2cc(OCCCCc3cn(CCOCCOc4ccc5c(=O)cc(-c6ccccc6)oc5c4)nn3)ccc12`, the Survival is on record as 53%.

Regarding `O=c1cc(-c2ccc(OCCCc3cn(CCOCCOCCOc4ccc(-c5cc(=O)c6cc(F)ccc6o5)cc4)nn3)cc2)oc2ccc(F)cc12`, the Survival was 76%.

Consider `O=c1cc(-c2ccccc2)oc2cc(OCCn3cc(-c4ccc(-c5cn(CCOc6ccc7occ(-c8ccccc8)c(=O)c7c6)nn5)cc4)nn3)ccc12`, for which the Survival is on record as 87%.

For `O=C(/C=C/c1ccc(OCCCCc2cn(CCOCCOCCOc3ccc4c(=O)cc(-c5ccccc5)oc4c3)nn2)cc1)c1ccccc1O`, the Survival came out at 72%.

Take `O=c1c(OCc2ccccc2)c(-c2cccc(OCCOCCn3cc(CN4CCN(Cc5cn(CCOCCOc6cccc(-c7oc8ccccc8c(=O)c7OCc7ccccc7)c6)nn5)CC4)nn3)c2)oc2ccccc12`: the Survival is 84%.

Consider `CCc1ccc(O)c(C(=O)/C=C/c2ccc(OCCCCc3cn(CCOc4cccc5c(=O)cc(-c6ccccc6)oc45)nn3)cc2)c1`, for which the Survival is 86%.

As for `O=c1[nH]c(-c2ccc(OCCCc3cn(CCOCCOc4ccc(-c5oc6ccccc6c(=O)c5OCc5ccccc5)cc4)nn3)cc2)nc2ccccc12`, the Survival turned out to be 64%.

With `O=c1cc(-c2ccc(OCCOCCOCCn3cc(CNc4ccccc4)nn3)cc2)oc2ccccc12`, the Survival was found to be 88%.

In the case of `O=Cc1ccc(OCCCCc2cn(CCOCCOCCOc3ccc4c(=O)cc(-c5ccccc5)oc4c3)nn2)cc1`, the Survival amounted to 81%.

As for `COc1cccc(COc2c(-c3ccc(OCCOCCn4cc(-c5ccc(-c6cn(CCOCCOc7ccc(-c8oc9ccccc9c(=O)c8OCc8cccc(OC)c8)cc7)nn6)cc5)nn4)cc3)oc3ccccc3c2=O)c1`, the Survival was 88%.

Consider `CN(CCN(C)Cc1cn(CCOCCOCCOc2ccc3c(=O)cc(-c4ccccc4)oc3c2)nn1)Cc1cn(CCOCCOCCOc2ccc3c(=O)cc(-c4ccccc4)oc3c2)nn1`, for which the Survival is recorded as 88%.

For the molecule `O=c1cc(-c2ccc(OCCCc3cn(CCOCCOc4ccc(-c5oc6ccccc6c(=O)c5OCc5ccccc5)cc4)nn3)cc2)oc2cc(F)ccc12`, the Survival was found to be 60%.

Take `C#CCCCCOc1ccc(/C=C/C(=O)c2cc(C)ccc2O)cc1`: the Survival was 100%.

Turning to `O=c1c(OCc2ccccc2)c(-c2ccc(OCCOCCn3cc(-c4ccc(-c5cn(CCOCCOc6ccc(-c7oc8ccccc8c(=O)c7OCc7ccccc7)cc6)nn5)cc4)nn3)cc2)oc2ccccc12`, the Survival was 82%.

On to `O=c1cc(-c2ccccc2)oc2cc(OCCOCc3cn(CCOCCOCCOc4ccc(-c5cc(=O)c6cc(F)ccc6o5)cc4)nn3)ccc12`, for which the Survival amounted to 53%.

`COc1cccc(COc2c(-c3ccc(OCCCCc4cn(CCOCCOc5cccc(-c6oc7ccccc7c(=O)c6OCc6ccccc6)c5)nn4)cc3)oc3ccccc3c2=O)c1`: the Survival amounted to 75%.

Turning to `O=c1cc(-c2ccc(OCCCc3cn(CCOCCOc4ccc(-c5cc(=O)c6cc(F)ccc6o5)cc4)nn3)cc2)oc2cc(F)ccc12`, the Survival came out at 55%.

Consider `Cc1ccc(O)c(C(=O)/C=C/c2ccc(OCCCCc3cn(CCOCCOc4cccc(-c5oc6ccccc6c(=O)c5OCc5ccccc5)c4)nn3)cc2)c1`, for which the Survival came to 78%.

As to `O=c1cc(-c2ccc(OCCCc3cn(CCOc4cccc5c(=O)cc(-c6ccccc6)oc45)nn3)cc2)oc2ccc(F)cc12`, the Survival is listed as 89%.

For the molecule `COc1cccc(COc2c(-c3ccc(OCCOCCn4cc(CCCCOc5ccc(-c6cc(=O)c7cc(C)ccc7o6)cc5)nn4)cc3)oc3ccccc3c2=O)c1`, the Survival turned out to be 78%.

For `Cc1ccc2oc(-c3ccc(OCCOCCOCCn4cc(CCCOc5ccc(-c6cc(=O)c7ccccc7o6)cc5)nn4)cc3)cc(=O)c2c1`, the Survival was 51%.

For the molecule `[N-]=[N+]=NCCOc1ccc2c(=O)cc(-c3ccccc3)oc2c1`, the Survival was found to be 79%.

On to `COc1cccc(COc2c(-c3ccc(OCCOCCn4cc(CCCCOc5ccc(/C=C/C(=O)c6cc(C)ccc6O)cc5)nn4)cc3)oc3ccccc3c2=O)c1`, for which the Survival is on record as 75%.

As for `C#CCCCCOc1ccc(-c2cc(=O)c3cc(C)ccc3o2)cc1`, the Survival is 88%.

For the molecule `Cc1ccc2oc(-c3ccc(OCCOCCOCCn4cc(CCCOc5ccc(-c6nc7ccccc7c(=O)[nH]6)cc5)nn4)cc3)cc(=O)c2c1`, the Survival is 72%.

Regarding `O=c1cc(-c2ccc(OCCCc3cn(CCOCCOc4cccc(-c5oc6ccccc6c(=O)c5OCc5ccccc5)c4)nn3)cc2)oc2ccc(F)cc12`, the Survival was found to be 79%.

As to `CCc1ccc(O)c(C(=O)/C=C/c2ccc(OCCCCc3cn(CCOCCOc4ccc(-c5oc6ccccc6c(=O)c5OCc5cccc(OC)c5)cc4)nn3)cc2)c1`, the Survival was determined as 76%.

Regarding `CCc1ccc(O)c(C(=O)/C=C/c2ccc(OCCCCc3cn(CCOCCOCCOc4ccc(-c5cc(=O)c6cc(C)ccc6o5)cc4)nn3)cc2)c1`, the Survival amounted to 63%.

Consider `O=c1cc(-c2ccccc2)oc2cc(OCCOCCOCCn3cc(CN(CCOc4ccc5c(=O)cc(-c6ccccc6)oc5c4)Cc4ccccc4)nn3)ccc12`, for which the Survival was found to be 51%.

With `O=C(/C=C/c1ccc(OCCCCc2cn(CCOCCOCCOc3ccc(-c4oc5ccccc5c(=O)c4OCc4ccccc4)cc3)nn2)cc1)c1ccccc1O`, the Survival is 61%.

For `Cc1ccc(O)c(C(=O)/C=C/c2ccc(OCCCCc3cn(CCOCCOCCOc4ccc(-c5cc(=O)c6cc(F)ccc6o5)cc4)nn3)cc2)c1`, the Survival amounted to 72%.

As for `O=c1c(OCc2ccccc2)c(-c2cccc(OCCOCCn3cc(CN(Cc4cn(CCOCCOc5cccc(-c6oc7ccccc7c(=O)c6OCc6ccccc6)c5)nn4)Cc4cn(CCOCCOc5cccc(-c6oc7ccccc7c(=O)c6OCc6ccccc6)c5)nn4)nn3)c2)oc2ccccc12`, the Survival worked out at 91%.
